From ChEMBL document CHEMBL1629705, “PSI-7851, a pronucleotide of beta-D-2'-deoxy-2'-fluoro-2'-C-methyluridine monophosphate, is a potent and pan-genotype inhibitor of hepatitis C virus replication” (Antimicrob Agents Chemother, 2010) come the findings set out here.

SMILES strings stand for the structures. Active and inactive are the calls of the source. No cut-off for these calls is given here.

One experiment relates to Yellow fever virus. Nature of the experiment: Antiviral activity against Yellow fever virus 17D by neutral red assay. Type of experiment: functional.
The test system of experiment [1] is Hepatitis C virus. Put plainly: Antiviral activity against Hepatitis C virus harboring NS5B polymerase S96T mutant gene infected in human lunet cells by luciferase-based replicon assay. It counts as functional, Hepacivirus hominis. Put shortly:
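ET-lunet cells with the ET genotype 1b replicon, wild-type or S96T/N142T (ET replicon with these mutations electroporated into Lunet cells, selected in 0.2 mg/ml G418). 3,000 cells/well, 4 days with serially diluted compound. Firefly luciferase luminescence read-out; EC90 from dose–response.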

In experiment [2] the test system is Hepatitis C virus. Put plainly: Antiviral activity against Hepatitis C virus assessed as inhibition of viral rebound at 2 uM after 3 weeks in presence of G418. It counts as functional, organism-based. As to conditions: Hepacivirus hominis. The method, boiled down:
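ET-lunet replicon cells, 1 × 10^5/well, no G418, with compound at 0.1, 1 or 2 μM (final DMSO 0.5%). Passaged 1:3 or 1:4 every 3–4 days for 3 weeks with fresh compound, then 3 more weeks with 0.25 mg/ml G418 and no inhibitor. HCV RNA by RT-PCR normalized to rRNA (ΔΔCt vs DMSO) at each passage. Crystal violet colony staining at 6 weeks.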

A further experiment deals with DNA polymerase beta (Homo sapiens, UniProt P06746). Nature of the experiment: Inhibition of human DNA polymerase beta assessed as incorporation of [alpha-32P]dCTP up to 1mM preincubated for 30 mins by whatman DE81 paper binding assay. The method, boiled down: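 Human DNA polymerase β at 18 μg/ml final, in 50 mM Tris pH 7.5, 50 mM NaCl, 5 mM MgCl2, activated calf thymus DNA and 20 μM each dNTP with [α-32P]dCTP. Triphosphate up to 1 mM. 37°C, stopped at 30 min with EDTA. Products quantified by DE81 paper binding; IC50 by nonlinear fit.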

The compound `CC(C)OC(=O)[C@H](C)NP(=O)(OC[C@H]1O[C@@H](n2ccc(=O)[nH]c2=O)[C@](C)(F)[C@@H]1O)Oc1ccccc1` (some centres undefined) gave an EC50 with Yellow fever virus above 100 µM. The same compound returned an EC90 in the experiment on Hepatitis C virus [1] of 0.39 µM. Further, the inhibition entry with Hepatitis C virus [2] is “Active”.

In the case of `C[C@@]1(F)[C@H](O)[C@@H](COP(=O)(O)OP(=O)(O)OP(=O)(O)O)O[C@H]1n1ccc(=O)[nH]c1=O` [GS-461203], the IC50 at DNA polymerase beta was above 1000 µM.
